Results as given in ChEMBL document CHEMBL1155337, “N-substituted bis-C-alkyloxadiazolones as dual effectors: efficient intermediates to amidoximes or amidines and prodrug candidates of potent antimalarials” (Bioorg Med Chem Lett, 2009).
Calls of active or inactive are those of the source. The calls are words filed in the database; no cut-off is given here.

Tests used:
[1] = system: Plasmodium vinckei petteri; experiment: Antimalarial activity against Plasmodium vinckei petteri 279BY infected peroral daily dosed Swiss mice (Mus musculus) assessed as reduction in parasitaemia level measured after 4 days; format: functional; settings: po, 96 h
Outline: (§1)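 Female Swiss mice were infected with P. vinckei petteri 279BY on day 0. Compound was given intraperitoneally or orally once daily for four consecutive days (days 1–4 post infection). Three doses were tested per compound, with 3 mice per dose. Parasitemia was monitored against untreated control, and cleared animals were followed 28 days for recrudescence. ED50 was derived from the dose series.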

[2] = system: Plasmodium vinckei petteri; experiment: Antimalarial activity against Plasmodium vinckei petteri 279BY infected in Swiss mice (Mus musculus) assessed as reduction in parasitaemia level at 10 mg/kg, intraperitoneal measured after 4 days; format: functional; settings: ip, 96 h; outline: as §1
[3] = system: Plasmodium falciparum; experiment: Antimalarial activity against chloroquine-sensitive Plasmodium falciparum Nigerian; format: functional, organism-based
Outline: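 In vitro IC50 values are means of at least two independent experiments, each run in duplicate.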

[4] = system: Mus musculus; experiment: Toxicity in Plasmodium vinckei petteri 279BY infected Swiss mice (Mus musculus) at 5 mg/kg, intraperitoneally; format: organism-based; parameters: dose 5 mg/kg, route intraperitoneal; settings: in vivo, ip
[5] = system: Plasmodium vinckei petteri; experiment: Antimalarial activity against Plasmodium vinckei petteri 279BY infected in Swiss mice (Mus musculus) assessed as reduction in parasitaemia level at 5 mg/kg, intraperitoneally relative to control; format: functional; parameters: scale not given: the % may be the effect or the level left; settings: route intraperitoneal; outline: as §1
[6] = system: Plasmodium vinckei petteri; experiment: Antimalarial activity against Plasmodium vinckei petteri 279BY infected intraperitoneally daily dosed Swiss mice (Mus musculus) assessed as reduction in parasitaemia after 28 days; format: functional; settings: ip, 672 h; outline: as §1
[7] = system: Plasmodium vinckei petteri; experiment: Antimalarial activity against Plasmodium vinckei petteri 279BY infected in Swiss mice (Mus musculus) at 10 mg/kg, intraperitoneal after 4 days; format: functional, organism-based; parameters: dose 10 mg/kg; outline: as §1
[8] = system: Plasmodium vinckei petteri; experiment: Antimalarial activity against Plasmodium vinckei petteri 279BY infected in Swiss mice (Mus musculus) assessed as reduction in parasitaemia level at 180 mg, perorally relative to control; format: functional; parameters: scale not given: the % may be the effect or the level left; outline: as §1
[9] = system: Plasmodium vinckei petteri; experiment: Antimalarial activity against Plasmodium vinckei petteri 279BY infected in Swiss mice (Mus musculus) assessed as reduction in parasitaemia level at 90 mg/kg, perorally relative to control; format: functional; parameters: scale not given: the % may be the effect or the level left; settings: route oral; outline: as §1
[10] = system: Mus musculus; experiment: Toxicity in Plasmodium vinckei petteri 279BY infected Swiss mice (Mus musculus) at >10 mg/kg, intraperitoneally; format: organism-based; settings: in vivo, ip

Row | SMILES | ED50 [1] | ED50 [2] | IC50 [3] | other results
1 | N/C(CCCCCCCCCCCC/C(N)=N/O)=N\O | 120 mg/kg |  |  | 
2 | O=c1[nH]c(CCCCCCCCCCCCc2noc(=O)[nH]2)no1 | 100 mg/kg | > 20 mg/kg |  | 
3 | CN/C(CCCCCCCCCCCC/C(=N/O)NC)=N\O | > 180 mg/kg |  | 10100 nM | Activity [4]: Toxic; Activity [5]: 44%
4 | COCCNC(=N)CCCCCCCCCCCCC(=N)NCCOC.Cl.Cl | > 90 mg/kg | 8 mg/kg | 9.2 nM | ED50 [6]: 8 mg/kg
5 | Cn1c(CCCCCCCCCCCCc2noc(=O)n2C)noc1=O | > 45 mg/kg | > 20 mg/kg |  | 
6 | Cl.Cl.N=C(N)CCCCCCCCCCCCC(=N)N | > 100 mg/kg | > 10 mg/kg |  | Activity [7]: inactive
7 | O=c1onc(CCCCCCCCCCCCc2noc(=O)n2Cc2ccccc2)n1Cc1ccccc1 | > 90 mg/kg | > 20 mg/kg | 4950 nM | 
8 | CCn1c(CCCCCCCCCCCCc2noc(=O)n2CC)noc1=O | > 20 mg/kg | > 10 mg/kg | 10000 nM | 
9 | CCN/C(CCCCCCCCCCCC/C(=N/O)NCC)=N\O | > 180 mg/kg | 3.1 mg/kg | 6200 nM | Activity [5]: 76%; Activity [8]: 20%
10 | COCCn1c(CCCCCCCCCCCCc2noc(=O)n2CCOC)noc1=O | 90 mg/kg | > 20 mg/kg | 6450 nM | Activity [9]: 50%
11 | Cl.Cl.N=C(CCCCCCCCCCCCC(=N)NCc1ccccc1)NCc1ccccc1 | > 90 mg/kg | > 20 mg/kg | 4.6 nM | Activity [7]: inactive
12 | COCCN/C(CCCCCCCCCCCC/C(=N/O)NCCOC)=N\O | > 180 mg/kg |  | 2950 nM | Activity [4]: Toxic; Activity [5]: 33%; Activity [8]: 16%
13 | O/N=C(/CCCCCCCCCCCC/C(=N/O)NCc1ccccc1)NCc1ccccc1 | > 90 mg/kg | > 20 mg/kg | 1040 nM | 
14 | CNC(=N)CCCCCCCCCCCCC(=N)NC.Cl.Cl | > 180 mg/kg |  | 14.4 nM | Activity [7]: inactive; Activity [10]: Toxic
15 | Cc1c(CCO)sc[n+]1CCCCCCCCCCCC[n+]1csc(CCO)c1C.[Br-].[Br-] [ALBITIAZOLIUM BROMIDE] | 13 mg/kg | 0.2 mg/kg |  | 
16 | CCNC(=N)CCCCCCCCCCCCC(=N)NCC.Cl.Cl | > 180 mg/kg | 6.3 mg/kg | 9.4 nM | ED50 [6]: 6.3 mg/kg
